# Laboratory results as given in publication PMC2943495 (Chemistry & biology, 2010).
# Legend:
# [1] = system: β-cat/β-TrCP; assay: Two-color PCA switch, green: β-cat/β-TrCP interaction; type: cell-based; details: HEK293T
# [2] = system: IκBα/β-TrCP; assay: Two-color PCA switch, red: IκBα/β-TrCP interaction; type: cell-based; details: HEK293T, TNFα 20 ng/ml
# [3] = system: PCA luciferase; assay: Control: effect on PCA luciferase enzyme activity; details: data not shown
# [4] = system: NFκB; assay: NFκB-dependent transcriptional reporter; type: cell-based; details: HEK293T, 2 hours
# Procedure, shortened: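 HEK293T cells in 24-well plates were transfected with an NFκB-driven FLuc reporter (200 ng/well). At 48 h the medium was changed to DMEM imaging medium. After 15 min equilibration a pre-treatment image was taken. Cells then received TNFα (20 ng/ml final) and/or a GSK3β inhibitor (50 μM final) or DMSO vehicle, and were re-imaged after 2 h in a humidified 5% CO2 incubator. Photon flux is reported as mean fold-initial ± S.E.M.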
# [5] = ref Inoue et al., 2005; cited from earlier work
# [6] = biological target: FRB-FKBP (Homo sapiens, UniProt P42345+P62942); assay: Real-time reversibility of CBG-N + CBG-C PCA; type: cell-based
# [7] = biological target: FRB-FKBP; details: ref Bierer et al., 1990, cited from earlier work
# [8] = system: EGFR; assay: EGFR-CBG PCA conformation sensing in CHO TetOn cells; type: cell-based
# Procedure, shortened: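 CHO TetOn cells in 96-well plates were transfected for 24 h with EGFR-CBG PCA fusion pairs, then serum-starved for 3 h. They were pre-incubated for 20 min untreated, with DMSO vehicle, or with test compound (10 μM). Baseline was imaged every 15 s for 10 min, then 25 nM EGF was added and imaging continued for 20 min. Untreated-well signal was subtracted. Mean of 8 replicate wells.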
# [9] = biological target: ΔFRB (S2035I)-FKBP (Homo sapiens, UniProt P42345+P62942, S2035I); assay: Luciferase PCA with mutant S2035I FRB; type: cell-based; details: HEK293T, 100 nM rapamycin for 6 hrs, Δ-N fusions
# [10] = system: IκBα; assay: IκBα-FLuc fusion reporter processing in HepG2 cells; type: cell-based; details: HepG2, TNFα 20 ng/mL
# Procedure, shortened: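 HepG2 cells were transiently transfected with a κB5-driven IκBα-FLuc fusion reporter (wild type or Ser32/Ser36 Ala mutants). After 48 h the medium was replaced with fresh medium containing D-luciferin, and cells were stimulated with TNFα (20 ng/mL) or vehicle. Real-time bioluminescence imaging was run under 5% CO2. Photon flux is reported as fold-initial, fold-untreated, mean ± S.E.M.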
# Sequence of FRB-FKBP (Homo sapiens, UniProt P42345+P62942) (P42345 2024-2113 limits assumed): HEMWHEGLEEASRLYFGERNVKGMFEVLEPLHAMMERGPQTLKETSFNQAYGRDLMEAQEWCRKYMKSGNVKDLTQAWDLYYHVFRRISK
# Sequence of FRB-FKBP (Homo sapiens, UniProt P42345+P62942) (P62942 whole entry): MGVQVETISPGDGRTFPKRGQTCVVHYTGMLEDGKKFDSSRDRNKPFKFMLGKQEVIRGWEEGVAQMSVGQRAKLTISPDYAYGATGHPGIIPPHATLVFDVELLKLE
# Sequence of ΔFRB (S2035I)-FKBP (P42345 2024-2113 S2035I): as the sequence (P42345 2024-2113 limits assumed) above, with S12I counted along it
# Sequence of ΔFRB (S2035I)-FKBP (P62942 whole entry, the tested form may be a part): as the sequence (P62942 whole entry) above
compound,measurement,setting,value
Cn1cc(C2=C(c3ccc(Cl)cc3Cl)C(=O)NC2=O)c2ccccc21 [SB-216763],basal β-cat/β-TrCP interactions (green photon flux),[1]; SB-216763 50 μM,attenuated
same,basal and TNFα-induced IκBα/β-TrCP interactions (red photon flux),[2]; SB-216763 50 μM,inhibited
same,effect on PCA luciferase enzyme activity per se,[3],no effect
same,TNFα-stimulated NFκB-dependent transcription (FLuc reporter),[4]; TNFα 20 ng/ml combined with SB216763 50 μM,dramatically attenuated
C=CC[C@@H]1/C=C(\C)C[C@H](C)C[C@H](OC)[C@H]2O[C@@](O)(C(=O)C(=O)N3CCCC[C@H]3C(=O)O[C@H](/C(C)=C/[C@@H]3CC[C@@H](O)[C@H](OC)C3)[C@H](C)[C@@H](O)CC1=O)[C@H](C)C[C@@H]2OC [FK506],membrane permeability,[5],somewhat low
same,change of bioluminescence after rapamycin pre-treatment,"[6]; HEK293T, CBG-N + CBG-C, rapamycin 10 nM, FK506 10 μM added at […]",brisk loss of bioluminescence
same,Ki,[7]; read-out: previously reported literature Ki,0.4 nM
N#CC(=C(/N)Sc1ccccc1N)/C(C#N)=C(/N)Sc1ccccc1N [U0126],recovery of luciferase PCA activity after EGF,"[8]; 10 μM U0126, 25 nM EGF",blunted recovery of luciferase PCA activity
CO[C@H]1C[C@@H]2CC[C@@H](C)[C@@](O)(O2)C(=O)C(=O)N2CCCC[C@H]2C(=O)O[C@H]([C@H](C)C[C@@H]2CC[C@@H](O)[C@H](OC)C2)CC(=O)[C@H](C)/C=C(\C)[C@@H](O)[C@@H](OC)C(=O)[C@H](C)C[C@H](C)/C=C/C=C/C=C/1C [rapamycin],membrane permeability,[5],somewhat low
same,induction of PCA signal,[9],no detectable induction
same,Kd,[7]; read-out: previously reported Kd,0.2 nM
TNFα,β-cat/β-TrCP basal green photon flux,[1]; TNFα 20 ng/ml,no substantial change
same,IκBα-FLuc reporter signal (wild type),[10],loss of signal
same,IκBα/β-TrCP interactions (red photon flux),[2],increase in red photon flux
same,NFκB-dependent transcription (FLuc reporter),[4]; TNFα 20 ng/ml alone,robust transcriptional stimulation
C[C@@H]1C[C@@H]([C@H](O)CC2CC(=O)NC(=O)C2)C(=O)[C@@H](C)C1 [cycloheximide],luciferase activity after rapamycin induction,[6]; cycloheximide 100 μM added to rapamycin-induced cells,remained stable for up to 8 hours
"EGF: recombinant mouse EGF ligand inducing EGFR activation (NSYPGCPSSYDGYCLNGGVCMHIESLDSYTCNCVIGYSGDRCQTRDLRWWELR; UniProt P01132 977-1029, looked up)",luciferase PCA signal response,[8]; 25 nM recombinant mouse EGF,rapid biphasic signal response
